Assay: Toxicity liver stage against HepG2, at 10uM
Assay type: cell-based
Design: test concentration 10 uM, cell line HepG2-A16-CD81EGFP
Conditions: human, HepG2-A16-CD81EGFP cells; read-out: INHIBITION
Outline: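 Uninfected HepG2-A16-CD81EGFP cells, 3 × 10^3 per well, 1536-well, plated on prespotted compound at 10 μM final, parasite-free screening media added to match infected plates; puromycin 10 μM positive, DMSO 0.5% negative; run in parallel with 48 h PbLuc assay at 37 °C, 5% CO2; viability by CellTiter-Glo luminescence, normalized to controls.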

SMILES | cytotoxicity at 10 µM [%]
CCn1cc(C(=O)Nc2ccccc2C(=O)OC)cn1 | -7.25
COC(=O)CC(c1cccc(OC(F)F)c1)c1oc(C)cc(=O)c1O (stereo unspecified) | -9.11
O=S(=O)(Cc1ccccc1Cl)N1CCC2(CC1)OCCS2 | 0.649
Cn1c(C(=O)NC2CC2)nc2c1CCN(c1ncccn1)C2 | -4.75
Cn1cc(CN2CCc3ncn(C)c3C2COCc2ccccc2)cn1 (stereo unspecified) | 9.19
CC(NC(=O)OC(C)(C)C)c1nnc(S(=O)(=O)Cc2ccccc2Cl)o1 (stereo unspecified) | 0.935
CCc1c(C)n(CCC#N)c2nc3ccccc3n2c1=O | 2.73
CC(C)n1[nH]c(=O)c2c1NC(=O)CSC2c1cccc(OCC(N)=O)c1 (stereo unspecified) | 8.46
CC1=Nc2c(c(O)nn2C(C)C)C(c2cnn(C)c2)S1 (stereo unspecified) | 10.8
Cn1c(C(F)(F)F)nn(CCNC(=O)c2cnc3ccccc3n2)c1=O | -20
CCN1CCN(C(=O)C(C)n2cc(Br)cn2)CC1 (stereo unspecified) | 6.39
CCS(=O)(=O)N1CCCCC1c1nc(CC(C)C)no1 (stereo unspecified) | 0.253
Cc1nn(C)c2c(N3CCN(C)CC3)nc(C3CC3)nc12 | -5.2
CCc1ccccc1NC(=O)c1cnn(C)c1C | -2.52
Cc1cc(NC2CC3(CCN(Cc4ncccc4F)C3)C2)ncn1 (stereo unspecified) | 0.0666
Cc1nccn1[C@@H]1CC[C@@H](NC(=O)CCOc2ccccc2)[C@H]1O | -12.7
Fc1ccccc1CN1CCC[C@H](Cn2nnc(-c3cccs3)n2)C1 | -0.152
CNc1cncc(C2CCCN2C(=O)CCn2ccnc2C(C)C)n1 (stereo unspecified) | 3.36
Cc1nc(Nc2nnc(C)s2)cc(C2CCCN2C)n1 (stereo unspecified) | 8.67
CC(=O)N1CCCC1c1nccc(C)n1 (stereo unspecified) | 1.31
CS(=O)(=O)N1CC2(CCN(CC3CC3)C2)Cc2ccccc21 (stereo unspecified) | -1.93
O=C(c1ccc(Cl)s1)N1CCC2(CNS(=O)(=O)c3cnccc3O2)C1 (stereo unspecified) | 15.5
CC(C)(C)OC(=O)N1CCCN(c2nnc(Br)s2)CC1 | 10.5

SMILES | cytotoxicity at 10 µM [%]
CN(CCOc1cccc(F)c1)CC(=O)Nc1ccncc1 | 9.16
CC(c1ccco1)N(C(=O)CNc1ccc(C#N)cc1)C1CC1 (stereo unspecified) | 7.79
COc1ccncc1NCc1cscn1 | 6.44
Cc1ccccc1C(C)NC(=O)CN1CCN(Cc2ccc(Cl)s2)CC1 (stereo unspecified) | 10.8
CC(=O)N1CCC(C(=O)N(CC(F)F)c2cccc(Cl)c2)CC1 | 5.71
COc1ccc(-c2nnc(C(C)N3CCOC(C)(C)C3)o2)cc1 (stereo unspecified) | 2.62
CCCN(CC1CC1)C(=O)Nc1ccc(N2CCSCC2)cc1C | 3.05
CCOCCOC(C)C(=O)NCc1ccc(N2CCCCC2)cc1 (stereo unspecified) | 11.6
O=C(CC1=CCCCC1)NCc1ccnc(OC2CCOCC2)c1 | -0.103
CCOC(=O)NCCC(=O)NCc1ccnc(Oc2ccc(F)cc2)c1 | 6.74
COc1ncccc1CNCc1c(C(C)C)nn(C)c1Cl | -3.74
O=C(CN1CCCCCC1=O)NCC1CCN(c2ccccc2)C1 (stereo unspecified) | -6.5
COc1cc(NC(=O)NC(C2CC2)C2CC2)ccc1N1CCOC1=O | 4.63
CCn1cc(NC(=O)C2CCN(Cc3ccccc3)CC2)cn1 | 2.41
Cc1cnc(CN(C)C2CCN(Cc3sc(C)nc3C)C2)o1 (stereo unspecified) | 3.45
O=C(Nc1nncs1)NC1CCCc2c1cnn2CCO (stereo unspecified) | -17.2
CCc1noc(C(C)N(C)CC(=O)Nc2ccccc2Cl)n1 (stereo unspecified) | -0.0195
COc1ccc(COCC(=O)NC2CCc3nc(C)cn3C2)cc1 (stereo unspecified) | 1.6
CSC(C)(C)CNC(=O)NC(c1nnc2n1CCC2)C(C)C (stereo unspecified) | -19.9
CCNC(=O)CN(CC)C(=O)c1cc(-c2cccc(Cl)c2)no1 | -9.88
CCc1ncc2c(n1)CN(C(C)C(=O)N1CCOCC1)CC2 (stereo unspecified) | -8.52
COCCN1CCC(Nc2ccc(C#N)cc2F)CC1 | -3.68
COc1cc(I)c(Cl)cc1C(=O)N(C)CC(=O)NC(C)(C)C | 15.4

SMILES | cytotoxicity at 10 µM [%]
CN(Cc1nnc(C2CC2)n1C)S(=O)(=O)c1ccccc1F | 16.8
C[C@H](CCO)NS(=O)(=O)c1ccc(Br)cn1 | -8.63
Cn1ccc(C(=O)NCc2ccccc2Cn2ccnc2)cc1=O | 9.42
CNC(=O)CN1CCC(NC(=O)CC(C)CCc2ccccc2)CC1 (stereo unspecified) | 8.47
CCCC(C)NC(=O)CCN1C(=O)CCc2cc(F)ccc21 (stereo unspecified) | 8.17
Cc1nc(C2CCCN2C(=O)COCCOc2ccccc2)no1 (stereo unspecified) | -5.82
Cc1nc(CN2CCC(N(C)Cc3noc(C(C)C)n3)C2)cs1 (stereo unspecified) | -14.1
COc1ccccc1CC(=O)NCCCN1CCCC1C(=O)N(C)C (stereo unspecified) | -13
O=C(CN(Cc1cccnc1)CC1CCCO1)Nc1ccc(F)cc1 (stereo unspecified) | -10.7
CC(C)NC(=O)c1noc2c1CN(Cc1cnn(C)c1)CC2 | 6.59
c1cnc(N2CCO[C@H]3[C@H](OCc4cccnc4)CC[C@@H]32)nc1 | -5.05
Cc1noc(C)c1CN1CC[C@H]2C[C@@H](c3ccncn3)O[C@@H]2C1 | -3.04
CCc1noc(CN(CCc2ccccc2)C2CCN(C)CC2)n1 | 0.15
O=C(CN1CCOC(c2ccc(Cl)c(Cl)c2)C1)NCc1ccco1 (stereo unspecified) | -7.31
Cc1nc(-c2cccnc2)ncc1C(=O)N1CCCC(N(C)C)CC1 (stereo unspecified) | 9.81
Cc1ccc(C(C(=O)NCCN2CCCCCC2)N(C)C)cc1 (stereo unspecified) | -3.12
Cc1nnc(SCCCNC(=O)Nc2ccc3c(c2)OCO3)s1 | 7.28
O=C(NCCCOC1CCCCC1)C1NCCc2[nH]cnc21 (stereo unspecified) | 4.68
O=C(c1cc(Cl)ccc1OC1CCN(C2CCCC2)CC1)N1CC(O)C1 | -16.2
Cc1cc(C(=O)N[C@H]2Cc3ccccc3[C@@H]2N)c(=O)[nH]c1C | 11.2
CCc1cn[nH]c1C1CCN(C(=O)c2cccc(O)c2C)CC1 | 2.28
Cc1noc(C)c1C(=O)N1CCCC(c2nccn2Cc2cscn2)C1 (stereo unspecified) | 2.11
Cc1nn(C)c(C)c1CN(C)C(C(=O)O)c1ccc(F)cc1F (stereo unspecified) | 8.42

SMILES | cytotoxicity at 10 µM [%]
CC(=O)N1CCc2c(nc(N(C)C)nc2N(C)CCCC2CCCO2)C1 (stereo unspecified) | 7.92
O=C(O)[C@@H]1CN(CC2CCC2)C[C@H]1c1ccc(F)cc1 | -3.62
CN1CCN(Cc2ccccc2Cl)CC12CCC(=O)N(CC1CC1)CC2 (stereo unspecified) | -3.94
Clc1ccc(N2CCC(C3CCN(Cc4cccnc4)CC3)C2)nc1 (stereo unspecified) | 13.5
CCc1nnc(CN2CCCCC2Cn2cncn2)o1 (stereo unspecified) | -1.1
CCOc1cc(C)nc(N2CCN(C(=O)CN(C)C3CC3)CC2)n1 | 5.05
CN(Cc1nnc(C2CC2)n1C)C1CCN(Cc2nccn2C)C1 (stereo unspecified) | -8.22
Cc1cnn(C2CCCN(C(=O)CCCc3ccccn3)C2)c1 (stereo unspecified) | -11.2
CC(Cn1cccn1)NC(=O)NCCc1ccsc1 (stereo unspecified) | -14.8
COc1ccsc1C(=O)N1CCCC(n2cncn2)C1 (stereo unspecified) | 4.6
CC(NC(=O)c1cccs1)C(=O)NCc1ccccn1 (stereo unspecified) | -12.3
O=C(NCCCN1CCCCCC1=O)c1n[nH]c(=O)c2ccccc12 | -12.3
CN(C)c1ccc(C(=O)N2CCN(CC(C)(C)O)CC2)nn1 | -13.3
Cc1nc(CN2CCCC(c3cc(C(F)(F)F)[nH]n3)C2)cs1 (stereo unspecified) | -4.95
Cc1ccc(OCCN(C)C(=O)NC(C)c2nncn2C)cc1 (stereo unspecified) | -9.77
Cc1cnn(CC2CN(CCc3ccccn3)CCO2)c1 (stereo unspecified) | -4.98
Cc1ccc(OCCC(=O)N2CCOCC2c2ncon2)cc1C (stereo unspecified) | -11.9
CN1N=C(C(=O)N2CCCC(n3ccnc3)C2)CCC1=O (stereo unspecified) | -13.2
CN(Cc1ccccc1)CC(O)Cn1cnc2c(cnn2C)c1=O (stereo unspecified) | 1.53
CC(C)c1nn(C)c(N2CCOCC2)c1CNCCS(C)(=O)=O | -8.36
c1cnn(CC2CCCCN2Cc2cn3ccsc3n2)c1 (stereo unspecified) | -7.08
COc1cccc(COCC(=O)N2CCC(CC(N)=O)CC2)c1 | -4.56
CCn1c(CN2CCN(CC(N)=O)CC2)nc2c(F)cccc21 | -9.88

SMILES | cytotoxicity at 10 µM [%]
CCOc1ccc(C#N)cc1NCC(=O)Nc1cc(F)ccc1F | -9.47
CNC(=O)[C@@H]1CN(C(=O)C(C)C)C[C@H]1c1ccnc(N2CCCC2)n1 | 0.791
CNC(=O)N1Cc2cc(F)ccc2C2(CCN(C)CC2)C1 | 0.595
COc1ccc(-c2cnc(N(C)C)nc2C2CNCCO2)cc1 (stereo unspecified) | -1.4
O=C(O)c1c(-c2ccoc2)ncc2c1CCN(C1CCOC1)C2 (stereo unspecified) | 17
CCc1ccc(CN2CCC3(CC2)NC(=O)CC3c2ccncc2)o1 (stereo unspecified) | 1.83
CCCS(=O)(=O)N1CCC2(CN(c3cnn(C)c3)C(=O)CN2C)C1 (stereo unspecified) | -10.7
c1ccc(CN2CCc3nnc(COc4ccccn4)n3CC2)nc1 | -2.1
Cc1noc(C)c1CN1CCC2(CC1)CC(Oc1cccnc1)CO2 (stereo unspecified) | 17.8
CN(C)C(=O)COC1COC2(CCN(c3cnccn3)CC2)C1 (stereo unspecified) | -6.29
CN(C)Cc1cc(=O)n2c(n1)CN(S(=O)(=O)C1CC1)CCC2 | 4.53
CN(C)CCN1CCCC12CCCN(Cc1ccoc1)C2 (stereo unspecified) | 7.88
CS(=O)(=O)N1C[C@H]2CCCN(Cc3ccsc3)[C@H]2C1 | 6.43
O=C(NCc1ccco1)[C@H]1C[C@@H]2CCN(c3ccncn3)C[C@@H]2O1 | -9.58
O=C(NCc1cccc(Cl)c1)C1=NOC2(CCNC2)C1 (stereo unspecified) | -0.0606
O=C1[C@@H]2CCN(Cc3ccoc3)C[C@@H]2OCCN1c1ccccc1 | -0.928
Cc1oncc1C(=O)N1C[C@H]2CCCC(N(C)Cc3cccs3)[C@H]2C1 (stereo partly specified) | 18.8
CCn1cc(CN2C[C@@H]3CC[C@H]2CN(C(=O)c2ccncc2)C3)cn1 | 10.2
Cc1[nH]ccc1C(=O)N1C[C@@H]2CC[C@H]1CN(S(=O)(=O)N(C)C)C2 | 11.8

From ChEMBL document CHEMBL4513216, “Probing the Open Global Health Chemical Diversity Library for Multistage-Active Starting Points for Next-Generation Antimalarials” (ACS Infect Dis, 2020)
